Hits are enriched below; roughly 2.2% of the tested compounds scored in any of these assays.
CSN inh: inhibitors of CSN-mediated cullin deneddylation, primary screen, biochemical, fluorescence polarization, uHTS | Purified CSN, SCF-Nedd8-OG deneddylation | inhibition, % at 12.5 µM | actives 0.38% (n = 360,000);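 active means pattern-corrected inhibition above about 35%, with an unprinted fluorescence ratio check between 0.5 and 1.5, limit read from the data, passing the limit was not always enough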;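 further: 0% = enzyme with substrate and 100% = substrate without enzyme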
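Assay system: Purified human Csn5 enzyme expressed in HEK293T cells | Amount: Enzyme 0.24 nM | Measured by: Fluorescence polarization readout | Medium: Tris/NaCl/DTT buffer, pH 7.5 | Compound dosing: One concentration, 12.5 µM, 0.25% DMSO | Times: 90 min incubation of compound, enzyme and substrate at room temperature | Control set: no-enzyme wells high, enzyme-with-substrate wells low | Read-out: % inhibition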
Myeloid diff MLP: induction of myeloid progenitor differentiation, primary screen, cell-based, flow cytometry, MLPCN library; calls only at 10 µM; ER-HoxA9 myeloid progenitors, lysozyme-GFP differentiation; AID 624256, 2012; actives 1% (n = 360,000);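 active means normalized GFP-positive differentiation at or above the plate's own cutoff, the solvent-only control mean plus 3 SD; inconclusive means no clear call, values can overlap the other calls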;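 further: cells exposed to compound for four days before flow analysis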
HNF4A DNA FP: change in binding of human HNF4A to DNA, primary screen, biochemical, fluorescence polarization, FITC-DNA. 1 h. activity change, % at 10 µM. actives 0.3% (n = 360,000); in the data active means activity change above about 30%, passing the limit was not always enough
Target sequence (P41235 whole entry, looked up): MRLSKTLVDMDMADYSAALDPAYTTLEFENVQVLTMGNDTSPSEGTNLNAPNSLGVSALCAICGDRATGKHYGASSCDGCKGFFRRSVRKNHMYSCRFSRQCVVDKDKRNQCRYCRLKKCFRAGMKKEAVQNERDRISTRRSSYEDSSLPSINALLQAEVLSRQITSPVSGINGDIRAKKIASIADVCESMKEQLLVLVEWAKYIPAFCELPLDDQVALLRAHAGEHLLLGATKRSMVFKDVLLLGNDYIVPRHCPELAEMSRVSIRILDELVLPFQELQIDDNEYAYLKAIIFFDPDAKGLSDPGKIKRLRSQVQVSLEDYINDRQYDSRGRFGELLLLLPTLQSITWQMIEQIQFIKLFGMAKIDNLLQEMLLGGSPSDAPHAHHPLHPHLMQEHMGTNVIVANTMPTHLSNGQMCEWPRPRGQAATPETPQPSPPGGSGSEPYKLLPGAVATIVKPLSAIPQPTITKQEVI
Granule exo inh: LAMP-1 surface exposure blockers, TALL-104 cells – cell-based, flow cytometry, MLPCN library, primary screen. inhibition, % at 10 µM. TALL-104 LAMP-1 surface exposure; cells stimulated with thapsigargin and PMA. actives 0.66% (n = 360,000);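 active means inhibition above about 55%, limit read from the data; inconclusive means no clear call, values can overlap the other calls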
The depositor's hits bear a star; ! = not active in a repeat.

What do the screens show for `CC1CCCN(C(=O)c2cc3c(-c4ccc(Cl)cc4)nn(C)c3s2)C1` (centres undefined)?
CSN inh: -6.6; Myeloid diff MLP: active; HNF4A DNA FP: 0.7; Granule exo inh: -8.5

What do the screens show for `COc1ccc(N2C(=O)c3ccccc3S2(=O)=O)cc1`?
CSN inh: 0.7; Myeloid diff MLP: inactive; HNF4A DNA FP: 0.0; Granule exo inh: 1.6

Results for CC1(C2CCCC2)NC(=O)NC1=O (centres undefined) ?
CSN inh: 0.2; Myeloid diff MLP: inactive; HNF4A DNA FP: -0.9; Granule exo inh: -6.1

Results for COc1cc(C2C(C#N)=C(C)NC3=C2C(=O)c2ccccc23)cc(OC)c1OC (centres undefined) ?
CSN inh: 20.1; Myeloid diff MLP: active; HNF4A DNA FP: 11.4; Granule exo inh: -1.4

How did CCOc1ccccc1CNn1nnnc1N do in these assays?
CSN inh: -4.3; Myeloid diff MLP: active; HNF4A DNA FP: 5.0; Granule exo inh: 0.6

How did O=C1c2cccc3c(N4CCCCC4)ccc(c23)C(=O)N1c1ccc(O)cc1 do in these assays?
CSN inh: 14.9; Myeloid diff MLP: active; HNF4A DNA FP: -103.6; Granule exo inh: 16.4

Results for O=C(COC(=O)c1n[nH]c(=O)c2ccccc12)Nc1cccc(S(=O)(=O)N2CCOCC2)c1 ?
CSN inh: 0.0; Myeloid diff MLP: inactive; HNF4A DNA FP: 1.0; Granule exo inh: 0.9

Results for Cn1c(SCC(=O)c2ccc3c(c2)Cc2ccccc2-3)nnc1-c1ccccc1 ?
CSN inh: 74.4*; Myeloid diff MLP: inactive; HNF4A DNA FP: 3.0; Granule exo inh: -2.1

What do the screens show for `Cc1ccc2nc(Cl)c(/C=C/C(=O)c3ccco3)cc2c1`?
CSN inh: 20.7; Myeloid diff MLP: inactive; HNF4A DNA FP: -0.9; Granule exo inh: 86.0*

Results for Nc1ccc(CN2CCCCCC2)cc1 ?
CSN inh: 4.8; Myeloid diff MLP: active; HNF4A DNA FP: -1.1; Granule exo inh: -0.9

How did Cc1nc(NCc2ccccn2)c2c3c(sc2n1)CCCC3 do in these assays?
CSN inh: -0.7; Myeloid diff MLP: active; HNF4A DNA FP: -0.3; Granule exo inh: -1.8

What do the screens show for `Cc1ccc(-c2nc3cc(NC(=O)C(C)C)ccc3o2)cc1C`?
CSN inh: -0.3; Myeloid diff MLP: inactive; HNF4A DNA FP: 0.9; Granule exo inh: 2.1

What do the screens show for `COc1cc2cc(Oc3ccc4ccc(=O)oc4c3)c(=O)oc2cc1OC1OC(COC(=O)CC(C)(O)CC(=O)O)C(O)C(O)C1O` (centres undefined)?
CSN inh: 9.3; Myeloid diff MLP: inactive; HNF4A DNA FP: -5.2; Granule exo inh: -2.5

What do the screens show for `CC(C)(C)C(=O)NC(=S)NNC(=O)c1ccc(-c2ccccc2)cc1`?
CSN inh: -0.8; Myeloid diff MLP: active; HNF4A DNA FP: 2.7; Granule exo inh: 0.6

What do the screens show for `CCN1CCN(CCCNC(=O)C2CCN(c3nnc(-n4c(C)ccc4C)s3)CC2)CC1`?
CSN inh: -1.6; Myeloid diff MLP: inactive; HNF4A DNA FP: -0.6; Granule exo inh: -1.2

Results for COc1ccccc1NS(=O)(=O)c1cc([N+](=O)[O-])ccc1N/N=C/c1c(C)[nH]c2ccccc12 ?
CSN inh: 25.6; Myeloid diff MLP: active; HNF4A DNA FP: 57.3*; Granule exo inh: 32.2

How did CCCNC(=O)CN1C(=O)NC(c2ccccc2)(c2ccccc2)C1=O do in these assays?
CSN inh: 4.3; Myeloid diff MLP: inactive; HNF4A DNA FP: -2.3; Granule exo inh: -13.9

What do the screens show for `N#Cc1ccccc1CN1C(=O)NC2(CCCCCC2)C1=O`?
CSN inh: -0.6; HNF4A DNA FP: 2.2; Granule exo inh: 2.2

What do the screens show for `O=C(NCCCN1CCOCC1)c1ccc2c(c1)N(Cc1ccc(Cl)cc1)C(=O)c1ccccc1S2=O` (centres undefined)?
CSN inh: 3.1; Myeloid diff MLP: inactive; HNF4A DNA FP: 0.4; Granule exo inh: 12.9

Results for O=C(NCc1ccccc1Br)c1cccc2c1C(=O)c1ccc(N3CCC(Cc4ccccc4)CC3)cc1S2(=O)=O ?
CSN inh: 7.3; Myeloid diff MLP: active; HNF4A DNA FP: 41.4; Granule exo inh: -1.3

Results for CCCOc1cc(N(CC)CC)ccc1/C=C(/C#N)c1nc2ccc(C)cc2[nH]1 ?
CSN inh: 8.3; Myeloid diff MLP: inconclusive; HNF4A DNA FP: 102.7; Granule exo inh: 0.3

How did CCOc1ccc(/C=C(\C#N)C(=O)c2c(C)[nH]c3ccccc23)cc1OC do in these assays?
CSN inh: -0.1; Myeloid diff MLP: inactive; HNF4A DNA FP: -0.9; Granule exo inh: -1.1

How did COc1ccc(-c2cc3ncnc(Cl)c3s2)cc1 do in these assays?
CSN inh: 4.3; Myeloid diff MLP: inconclusive; HNF4A DNA FP: 5.7; Granule exo inh: 4.2

What do the screens show for `CCn1c(/C=C/N(C(C)=O)c2ccccc2)[n+](CC)c2ccc(Cl)cc21`?
CSN inh: 0.9; Myeloid diff MLP: inactive; HNF4A DNA FP: 1.4; Granule exo inh: -3.4

What do the screens show for `CCOC(=O)c1c(NC(C)=O)sc2c(OCCN(CC)CC)c(Br)ccc12`?
CSN inh: -5.0; Myeloid diff MLP: inactive; HNF4A DNA FP: -0.4; Granule exo inh: 8.8

How did Cc1ccc(C(=O)Nc2cccc3cccnc23)cc1C do in these assays?
CSN inh: -3.6; Myeloid diff MLP: inactive; HNF4A DNA FP: 3.8; Granule exo inh: -6.8

Results for COc1ccc(-c2csc(N(CCCN(C)C)C(=O)c3ccccc3C)n2)cc1 ?
CSN inh: -1.5; Myeloid diff MLP: inactive; HNF4A DNA FP: 1.7; Granule exo inh: 17.1

How did CCN1CCN(c2ccc(S(=O)(=O)N3CCOCC3)cc2NC(=O)COc2ccc(F)cc2Cl)CC1 do in these assays?
CSN inh: 6.5; Myeloid diff MLP: inactive; HNF4A DNA FP: -0.9; Granule exo inh: 0.3

Results for CC(C)(C)C(=O)/C=C(\N)c1ccccn1 ?
CSN inh: -1.3; Myeloid diff MLP: active; HNF4A DNA FP: 1.0; Granule exo inh: 2.3

Results for Cc1c(-c2ccc(OCc3ccccc3)cc2)nc2ccccc2c1C(=O)O ?
CSN inh: 5.8; Myeloid diff MLP: active; HNF4A DNA FP: -1.0; Granule exo inh: -0.4

How did COc1cccc(NC(=O)CN(C)C(=O)CCCc2nc3ccccc3c(=O)[nH]2)c1 do in these assays?
CSN inh: 5.2; Myeloid diff MLP: inactive; HNF4A DNA FP: -1.6; Granule exo inh: -3.1

Results for Cc1cccc(NC(=O)CN2C(=O)N/C(=C/c3ccc(C)s3)C2=O)c1 ?
CSN inh: 23.8; Myeloid diff MLP: active; HNF4A DNA FP: 59.6*; Granule exo inh: -3.7

How did O=C1N[C@H]2CC=C[C@H]2Nc2ccccc21 do in these assays?
CSN inh: -3.4; Myeloid diff MLP: active; HNF4A DNA FP: -0.1; Granule exo inh: -3.7

Results for C=CCNC(=O)c1cccc2c1C(=O)c1ccc(N3CCCC3)cc1S2(=O)=O ?
CSN inh: 35.5*; Myeloid diff MLP: inactive; HNF4A DNA FP: 64.8; Granule exo inh: 8.5
